Test results from ChEMBL document CHEMBL1146374, “Clubbed triazoles: a novel approach to antitubercular drugs” (Eur J Med Chem, 2007).
≈ marks a conversion by molar mass, not a printed value.

Assays:
[1] = test system: Mycobacterium tuberculosis; test: (§1) Antituberculosis activity against Mycobacterium tuberculosis H37Rv by Microplate Alamar Blue Assay; assay type: functional
Method in brief: (§2)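 MIC against M. tuberculosis H37Rv (ATCC 27294) in BACTEC 12B medium by broth microdilution (MABA). Primary actives were retested at lower concentrations. MIC is the lowest concentration giving a […] fluorescence reduction versus controls. Fluorescent compounds were run in the BACTEC 460 radiometric system. Rifampin was the reference.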

[2] = test system: Mycobacterium tuberculosis; test: Growth inhibition of Mycobacterium tuberculosis H37Rv at 6.25 ug/ml by Microplate Alamar Blue Assay; assay type: functional; conditions: read-out: GI
Method in brief: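 Primary single-concentration screen against M. tuberculosis H37Rv (ATCC 27294) in BACTEC 12B medium by MABA broth microdilution, read as % inhibition. Compounds that fluoresce were tested in the BACTEC 460 radiometric system. More than 95% inhibition was the activity cutoff.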

Escherichia coli = test: Antibacterial activity against Escherichia coli at 50 to 100 uM after 24 hrs by well diffusion method; assay type: functional
Method in brief: (§3)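 Agar well diffusion: nutrient agar plates with 10 mm wells cut by sterile cork borer; 24-h subcultured bacteria swabbed onto the plates from nutrient broth. Compounds were dissolved in chloroform and added to wells at […]. Gentamycin served as the standard antibiotic.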

Staphylococcus aureus = test: Antibacterial activity against Staphylococcus aureus at 50 to 100 uM after 24 hrs by well diffusion method; assay type: functional; method in brief: as §3
Salmonella typhi = test: Antibacterial activity against Salmonella typhi at 50 to 100 uM after 24 hrs by well diffusion method; assay type: functional, Salmonella enterica subsp. enterica serovar Typhi
Method in brief: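 Agar well diffusion on nutrient agar plates; wells cut with a 10 mm sterile cork borer. Plates swabbed with 24-h subcultured bacteria from nutrient broth. Compounds dissolved in chloroform and added to wells at a range of concentrations. Gentamycin was the standard.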

[3] = Cytotoxicity against Vero-C1008 cells at 6.25 to 50 ug/ml; assay type: cell-based; conditions: chlorocebus sabaeus
Method in brief: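 Vero-C-1008 cells were exposed to compounds at several concentrations across 6.25–50 µg/ml. Cytotoxicity was read out by neutral red uptake.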

Pseudomonas aeruginosa = test: Antibacterial activity against Pseudomonas aeruginosa at 50 to 100 uM after 24 hrs by well diffusion method; assay type: functional; method in brief: as §3
[4] = test system: Mycobacterium tuberculosis; test: as §1; assay type: functional; method in brief: as §2; remark: listed apart in the source

Row | SMILES | MIC [1] [µg/mL] | inhibition of growth at 6.25 µg/mL [2] [%] | zone of inhibition (Escherichia coli) [mm] | zone of inhibition (Staphylococcus aureus) [mm] | Inhibition (Salmonella typhi) [%] | Activity [3] | zone of inhibition (Pseudomonas aeruginosa) [mm] | MIC [4] [µM]
1 | NNC(=O)CSc1nnc(Cc2csc(NC(=O)c3ccccc3)n2)n1NC(=O)c1ccccc1 | < 6.25 | 100 | 30 | 33 | 29 | Non-toxic | 34 | 6.25 (≈ 3.18 µg/mL)
2 | N#CCSc1nnc(Cc2csc(NC(=O)c3ccccc3)n2)n1NC(=O)c1ccccc1 | < 6.25 | 100 | 22 | 26 | 18 | Non-toxic | 24 | 3.13 (≈ 1.49 µg/mL)
3 | O=C(O)CCNc1nc(Cc2nnc(SCC(=O)N/N=C\c3ccccc3)n2NC(=O)c2ccccc2)cs1 | < 6.25 | 98 | 14 | 18 | 12 | Non-toxic | 12 | 3.13 (≈ 1.77 µg/mL)
4 | CC(=O)Nc1nc(Cc2nnc(S)n2N)cs1 | < 6.25 | 100 | 15 | 18 | 14 | Non-toxic | 16 | 6.25 (≈ 1.69 µg/mL)
5 | CC(=O)Nc1nc(Cc2nnc(SCC#N)n2NC(=O)c2ccccc2)cs1 | < 6.25 | 97 | 20 | 22 | 16 | Non-toxic | 22 | 6.25 (≈ 2.58 µg/mL)
6 | CC(=O)Nc1nc(Cc2nnc(SCC(=O)NN)n2NC(=O)c2ccccc2)cs1 | < 6.25 | 100 | 26 | 32 | 24 | Non-toxic | 32 | 3.13 (≈ 1.4 µg/mL)
7 | NNC(=O)CSc1nnc(Cc2csc(NC(=O)CCl)n2)n1NC(=O)c1ccccc1 | < 6.25 | 98 | 12 | 16 | 14 | Non-toxic | 16 | 3.13 (≈ 1.51 µg/mL)
